Measurements published in ChEMBL document CHEMBL1177669, “Synthesis and biological study of 3-(phenylsulfonyl)thieno[2,3-e][1,2,3]triazolo[1,5-a]pyrimidines as potent and selective serotonin 5-HT6 receptor antagonists” (Bioorg Med Chem, 2010).

What follows are compounds tested against 5-hydroxytryptamine receptor 6 (Homo sapiens, UniProt P50406) (assay: Antagonist activity at human recombinant 5HT6 receptor expressed in HEK293 cells assessed as inhibition of serotonin-induced cAMP production).
Assay type: functional, cell-based
Outline: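 HEK293 cells stably expressing recombinant human 5-HT6R, stimulated with serotonin. cAMP from adenylyl cyclase measured by LANCE. Compounds screened at 5 and 10 μM. IC50 determined for compounds giving more than 50% inhibition of cAMP synthesis at 5 μM.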

Sequence of 5-hydroxytryptamine receptor 6 (P50406 whole entry): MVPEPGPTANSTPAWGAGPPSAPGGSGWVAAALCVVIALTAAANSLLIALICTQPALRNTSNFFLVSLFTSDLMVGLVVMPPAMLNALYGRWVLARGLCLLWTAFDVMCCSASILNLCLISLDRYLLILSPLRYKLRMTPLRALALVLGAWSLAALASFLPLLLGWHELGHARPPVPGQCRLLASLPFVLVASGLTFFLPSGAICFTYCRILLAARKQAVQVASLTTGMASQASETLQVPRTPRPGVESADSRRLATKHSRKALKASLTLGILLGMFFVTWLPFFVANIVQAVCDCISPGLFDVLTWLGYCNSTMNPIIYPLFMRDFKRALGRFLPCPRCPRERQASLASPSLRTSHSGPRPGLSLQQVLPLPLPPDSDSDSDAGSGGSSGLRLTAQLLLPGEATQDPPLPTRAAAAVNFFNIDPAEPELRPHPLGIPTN

| SMILES | IC50 [nM] |
| --- | --- |
| O=S(=O)(c1ccc(Cl)cc1)c1nnn2c1nc(NC1CCCCC1)c1sccc12 | 960 |
| Cc1ccc(C)c(S(=O)(=O)c2nnn3c2nc(N2CCC(C)CC2)c2sccc23)c1 | 1990 |
| CCc1ccc(S(=O)(=O)c2nnn3c2nc(Nc2cccc(C)c2)c2sccc23)cc1 | 1750 |
| COc1cccc(CNc2nc3c(S(=O)(=O)c4ccc(C)cc4)nnn3c3ccsc23)c1 | 2210 |
| Cc1ccc(Nc2nc3c(S(=O)(=O)c4ccc(C(C)C)cc4)nnn3c3ccsc23)cc1C | 1110 |
| COc1ccccc1CNc1nc2c(S(=O)(=O)c3ccc(Cl)cc3)nnn2c2ccsc12 | 1150 |
| CC(Cc1ccccc1)Nc1nc2c(S(=O)(=O)c3ccccc3)nnn2c2ccsc12 (centres undefined) | 1080 |
| O=S(=O)(c1cccc(Cl)c1)c1nnn2c1nc(Nc1ccccc1)c1sccc12 | 920 |
| COc1ccccc1CNc1nc2c(S(=O)(=O)c3cccc(Cl)c3)nnn2c2ccsc12 | 780 |
| CC1CCN(c2nc3c(S(=O)(=O)c4cccc(Cl)c4)nnn3c3ccsc23)CC1 | 1120 |
| O=S(=O)(c1ccccc1)c1nnn2c1nc(NCCc1ccccc1)c1sccc12 | 1160 |
| Cc1ccc(C)c(S(=O)(=O)c2nnn3c2nc(N(C)Cc2ccccc2)c2sccc23)c1 | 1480 |
| CCc1cccc(Nc2nc3c(S(=O)(=O)c4ccc(C)cc4)nnn3c3ccsc23)c1 | 1380 |
| NC(=O)C1CCN(c2nc3c(S(=O)(=O)c4ccccc4)nnn3c3ccsc23)CC1 | 1990 |
| COCCCNc1nc2c(S(=O)(=O)c3ccc(Cl)cc3)nnn2c2ccsc12 | > 5000 |
| COc1cccc(Nc2nc3c(S(=O)(=O)c4ccc(C(C)C)cc4)nnn3c3ccsc23)c1 | 900 |
| O=S(=O)(c1ccccc1)c1nnn2c1nc(NCc1ccc(Cl)cc1)c1sccc12 | 1170 |
| Cc1ccc(S(=O)(=O)c2nnn3c2nc(NCc2ccc4c(c2)OCO4)c2sccc23)cc1 | 1250 |
| CN(Cc1ccccc1)c1nc2c(S(=O)(=O)c3ccc(Br)cc3)nnn2c2ccsc12 | 1950 |
| CCc1ccc(S(=O)(=O)c2nnn3c2nc(NC(C)C)c2sccc23)cc1 | 1600 |
| O=S(=O)(c1cccc(Cl)c1)c1nnn2c1nc(Nc1cccc(C(F)(F)F)c1)c1sccc12 | 1070 |
| CC(C)c1ccc(S(=O)(=O)c2nnn3c2nc(NCc2ccccc2Cl)c2sccc23)cc1 | 1830 |
| Cc1ccc(C)c(S(=O)(=O)c2nnn3c2nc(N2CCCCC2)c2sccc23)c1 | 1520 |
| COCCNc1nc2c(S(=O)(=O)c3ccc(Cl)cc3)nnn2c2ccsc12 | 2170 |
| Cc1ccc(S(=O)(=O)c2nnn3c2nc(NCCc2ccccc2)c2sccc23)cc1 | 960 |
| O=S(=O)(c1ccccc1)c1nnn2c1nc(Nc1nc3ccccc3s1)c1sccc12 | > 5000 |

| SMILES | IC50 [nM] |
| --- | --- |
| Cc1cccc(Nc2nc3c(S(=O)(=O)c4ccc(Cl)cc4)nnn3c3ccsc23)c1C | 800 |
| O=S(=O)(c1ccccc1)c1nnn2c1nc(Nc1ccccc1)c1sccc12 | 5000 |
| COCCNc1nc2c(S(=O)(=O)c3ccc(C)c(C)c3)nnn2c2ccsc12 | 1570 |
| COc1ccccc1CNc1nc2c(S(=O)(=O)c3ccc(Br)cc3)nnn2c2ccsc12 | 930 |
| Cc1ccc(S(=O)(=O)c2nnn3c2nc(NC2CCCC2)c2sccc23)cc1 | 2030 |
| O=S(=O)(c1cccc(Cl)c1)c1nnn2c1nc(NCCc1ccccc1)c1sccc12 | 820 |
| Cc1ccc(Nc2nc3c(S(=O)(=O)c4ccc(Br)cc4)nnn3c3ccsc23)cc1C | 1350 |
| O=S(=O)(c1cccc(Cl)c1)c1nnn2c1nc(N1CCOCC1)c1sccc12 | 1040 |
| Cc1cc(Cl)cc(Nc2nc3c(S(=O)(=O)c4ccc(C)c(C)c4)nnn3c3ccsc23)c1 | 2260 |
| Cc1ccc(S(=O)(=O)c2nnn3c2nc(Nc2cccc(C)c2)c2sccc23)cc1 | 5220 |
| CCN(Cc1ccccc1)c1nc2c(S(=O)(=O)c3cc(C)ccc3C)nnn2c2ccsc12 | 1100 |
| COc1cccc(CNc2nc3c(S(=O)(=O)c4ccccc4)nnn3c3ccsc23)c1 | 1370 |
| O=S(=O)(c1ccc(Br)cc1)c1nnn2c1nc(NCC1CCCO1)c1sccc12 (centres undefined) | 1620 |
| CN(Cc1ccccc1)c1nc2c(S(=O)(=O)c3ccc(Cl)cc3)nnn2c2ccsc12 | 1190 |
| COCCCNc1nc2c(S(=O)(=O)c3ccc(C)c(C)c3)nnn2c2ccsc12 | 2380 |
| CCN(CC)c1nc2c(S(=O)(=O)c3cccc(Cl)c3)nnn2c2ccsc12 | 1220 |
| COCCNc1nc2c(S(=O)(=O)c3ccc(C)cc3)nnn2c2ccsc12 | 1490 |
| Cc1cccc(Nc2nc3c(S(=O)(=O)c4ccc(C(C)C)cc4)nnn3c3ccsc23)c1C | 1000 |
| Cc1ccc(S(=O)(=O)c2nnn3c2nc(NC2CCCCCC2)c2sccc23)cc1 | 790 |
| Cc1ccc(C)c(S(=O)(=O)c2nnn3c2nc(NCCCc2ccccc2)c2sccc23)c1 | 1220 |
| COc1ccccc1Nc1nc2c(S(=O)(=O)c3ccc(Cl)cc3)nnn2c2ccsc12 | 1150 |
| O=S(=O)(c1ccccc1)c1nnn2c1nc(Nc1cccc(C(F)(F)F)c1)c1sccc12 | 820 |
| COCCNc1nc2c(S(=O)(=O)c3cc(C)ccc3C)nnn2c2ccsc12 | 860 |
| COCCCNc1nc2c(S(=O)(=O)c3ccc(Br)cc3)nnn2c2ccsc12 | > 5000 |
| CC(C)Nc1nc2c(S(=O)(=O)c3ccc(Cl)cc3)nnn2c2ccsc12 | 1200 |
| Cc1ccc(C)c(S(=O)(=O)c2nnn3c2nc(NCC2CCCO2)c2sccc23)c1 (centres undefined) | 890 |

Continued by falling IC50, values first:

| IC50 [nM] | SMILES |
| --- | --- |
| 770 | Cc1ccc(S(=O)(=O)c2nnn3c2nc(NCc2ccco2)c2sccc23)cc1C |
| 750 | Cc1ccc(S(=O)(=O)c2nnn3c2nc(NC(C)C)c2sccc23)cc1C |
| 740 | Cc1ccc(S(=O)(=O)c2nnn3c2nc(NCc2ccc(F)cc2)c2sccc23)cc1 |
| 740 | Cc1ccc(C)c(Nc2nc3c(S(=O)(=O)c4cccc(Cl)c4)nnn3c3ccsc23)c1 |
| 730 | Cc1ccc(S(=O)(=O)c2nnn3c2nc(NC2CCCCC2)c2sccc23)cc1 |
| 710 | Cc1ccc(C)c(S(=O)(=O)c2nnn3c2nc(NCc2cccs2)c2sccc23)c1 |
| 690 | Nc1nc2c(S(=O)(=O)c3cccc(Cl)c3)nnn2c2ccsc12 |
| 690 | O=S(=O)(c1ccccc1)c1nnn2c1nc(NCc1ccc(F)cc1)c1sccc12 |
| 680 | Cc1ccc(S(=O)(=O)c2nnn3c2nc(NC(C)Cc2ccccc2)c2sccc23)cc1C (centres undefined) |
| 670 | Cc1ccc(C)c(S(=O)(=O)c2nnn3c2nc(NCCc2ccccc2)c2sccc23)c1 |
| 650 | O=S(=O)(c1ccc(Cl)cc1)c1nnn2c1nc(NCc1cccs1)c1sccc12 |
| 610 | Nc1nc2c(S(=O)(=O)c3ccc(Br)cc3)nnn2c2ccsc12 |
| 600 | Cc1ccc(S(=O)(=O)c2nnn3c2nc(NCc2ccccc2Cl)c2sccc23)cc1C |
| 590 | Cc1ccc(S(=O)(=O)c2nnn3c2nc(Nc2cccc(C)c2C)c2sccc23)cc1 |
| 580 | COc1ccccc1CNc1nc2c(S(=O)(=O)c3ccc(C)cc3)nnn2c2ccsc12 |
| 580 | Cc1ccc(S(=O)(=O)c2nnn3c2nc(NCCC(C)C)c2sccc23)cc1 |
| 580 | CN(C)CCN(C)c1nc2c(S(=O)(=O)c3cccc(Cl)c3)nnn2c2ccsc12 |
| 570 | CCN(Cc1ccccc1)c1nc2c(S(=O)(=O)c3ccc(Cl)cc3)nnn2c2ccsc12 |
| 540 | CCN(Cc1ccccc1)c1nc2c(S(=O)(=O)c3cccc(Cl)c3)nnn2c2ccsc12 |
| 520 | Cc1ccc(S(=O)(=O)c2nnn3c2nc(NCc2ccc(F)cc2)c2sccc23)cc1C |
| 500 | Cc1ccc(S(=O)(=O)c2nnn3c2nc(NCc2ccco2)c2sccc23)cc1 |
| 480 | O=S(=O)(c1ccc(Cl)cc1)c1nnn2c1nc(NCC1CCCO1)c1sccc12 (centres undefined) |
| 470 | COc1ccccc1CNc1nc2c(S(=O)(=O)c3ccc(C)c(C)c3)nnn2c2ccsc12 |
| 470 | CC(C)Nc1nc2c(S(=O)(=O)c3cccc(Cl)c3)nnn2c2ccsc12 |

| IC50 [nM] | SMILES |
| --- | --- |
| 350 | Cc1ccc(S(=O)(=O)c2nnn3c2nc(NC2CCCCCC2)c2sccc23)cc1C |
| 300 | CCN(Cc1ccccc1)c1nc2c(S(=O)(=O)c3ccc(C)cc3)nnn2c2ccsc12 |
| 290 | O=S(=O)(c1ccccc1)c1nnn2c1nc(NCc1ccc3c(c1)OCO3)c1sccc12 |
| 280 | CC(Nc1nc2c(S(=O)(=O)c3ccc(Cl)cc3)nnn2c2ccsc12)c1ccccc1 (centres undefined) |
| 270 | O=S(=O)(c1ccc(Cl)cc1)c1nnn2c1nc(NCc1ccccc1)c1sccc12 |
| 250 | Cc1ccc(S(=O)(=O)c2nnn3c2nc(NCC2CCCO2)c2sccc23)cc1 (centres undefined) |
| 220 | Cc1ccc(S(=O)(=O)c2nnn3c2nc(NCc2cccs2)c2sccc23)cc1 |
| 190 | COCCNc1nc2c(S(=O)(=O)c3ccccc3)nnn2c2ccsc12 |
| 190 | O=S(=O)(c1cccc(Cl)c1)c1nnn2c1nc(NCc1ccco1)c1sccc12 |
| 170 | Cc1ccc(C)c(S(=O)(=O)c2nnn3c2nc(NC(C)c2ccccc2)c2sccc23)c1 (centres undefined) |
| 150 | COCCCNc1nc2c(S(=O)(=O)c3cccc(Cl)c3)nnn2c2ccsc12 |
| 150 | O=S(=O)(c1cccc(Cl)c1)c1nnn2c1nc(NCc1cccs1)c1sccc12 |
| 150 | CC(Nc1nc2c(S(=O)(=O)c3cccc(Cl)c3)nnn2c2ccsc12)c1ccccc1 (centres undefined) |
| 140 | O=S(=O)(c1cccc(Cl)c1)c1nnn2c1nc(NC1CCCCCC1)c1sccc12 |
| 120 | Cc1ccc(S(=O)(=O)c2nnn3c2nc(NCc2cccc(Cl)c2)c2sccc23)cc1 |
| 110 | COCCNc1nc2c(S(=O)(=O)c3cccc(Cl)c3)nnn2c2ccsc12 |
| 69 | CCCCNc1nc2c(S(=O)(=O)c3ccccc3)nnn2c2ccsc12 |
| 69 | O=S(=O)(c1cccc(Cl)c1)c1nnn2c1nc(NC1CCCCC1)c1sccc12 |
| 60 | CCCCNc1nc2c(S(=O)(=O)c3cccc(Cl)c3)nnn2c2ccsc12 |
| 59 | O=S(=O)(c1ccccc1)c1nnn2c1nc(NCc1ccccc1)c1sccc12 |
| 46 | Cc1ccc(S(=O)(=O)c2nnn3c2nc(NCCC(C)C)c2sccc23)cc1C |
| 37 | CC(Nc1nc2c(S(=O)(=O)c3ccccc3)nnn2c2ccsc12)c1ccccc1 (centres undefined) |
| 32 | O=S(=O)(c1ccccc1)c1nnn2c1nc(NCc1ccccc1Cl)c1sccc12 |
